Screens deposited in PubChem BioAssay by several laboratories.
BaF3 tox = reduces parental Ba/F3 cell viability, JAK2V617F counter-screen; actives 1.1% (n = 220,000); inhibition, % at 5.6 µM; AID 1486; CellTiter-Glo ATP luminescence;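 active = inhibition above a per-campaign cutoff, the mean inhibition of all tested compounds plus 3 SD, cut at about 27% in these data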
bCat nuc transl = modulators of beta-catenin nuclear translocation | HeLa beta-catenin nuclear translocation, immunofluorescence imaging | actives 0.3% (n = 190,000) | nuclear translocation activity, % at 5 µM;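 active = nuclear translocation activity above 50% at 5 µM, with a well cell count of 50 or more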;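 note: per-cell ratio of nuclear to cytoplasmic median beta-catenin stain intensity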
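assay system = human HeLa cells, endogenous beta-catenin | times = compound treatment 24 h, 37°C, 5% CO2 | detection = Anti-beta-catenin immunofluorescence on PFA-fixed, Triton-permeabilized cells, DAPI nuclei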
IEC-6 tox = kills IEC-6 intestinal cells in KLF5 counter-screen | IEC-6 cytotoxicity, luminescence viability | inhibition, % at 5 µM | actives 0.78% (n = 290,000)
Ba/F3 V617F tox = lowers viability of Ba/F3 cells expressing EpoR and JAK2V617F; actives 1.1% (n = 220,000); inhibition, % at 5.6 µM; ATP luminescence;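 active = inhibition above the campaign mean plus 3 SD over all tested compounds, cut at about 24% in these data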;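 note: cytokine-independent growth of Ba/F3 cells driven by EpoR plus mutant JAK2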
MT stabilizer = microtubule stabilizers in HeLa cells | HeLa tubulin immunostaining HCS, 24 h; share of cells brighter than vehicle mean+2SD | % tubulin-high responders, % at 10 µM | actives 0.83% (n = 200,000);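 active = plate Z-score above 3 for both tubulin-high and condensed-nucleus cell shares, with cell loss under 80%, at 10 µM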;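 note: anti alpha tubulin signal scored within the nucleus-defined area of each cell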
KLF5 inh = inhibitors of KLF5 expression | AID 1700 | inhibition, % at 5 µM | actives 0.23% (n = 290,000) | DLD-1 KLF5 promoter-luciferase reporter, luminescence;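 active = inhibition above a per-plate limit of that plate's mean compound inhibition plus 3 SD, cut at about 60% in these data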;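 note: higher means less KLF5 promoter-driven luciferase light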
IEC-6 tox confirm = confirmation of cytotoxic compounds in rat IEC-6 intestinal epithelial cells; shares compounds with IEC-6 tox; IEC-6 rat intestinal epithelial viability, luminescence; inhibition, % at 5 µM; actives 63% (n = 1,900)
A number is an active result. Most compounds without a hit are left out; they make up all but 2.1% or so of the library. Cut-off read from the data, not from the text of the source, unless noted: active = inhibition above about 22%; inactive = the rest.

How did CC(C)c1csc(CN2CCC(CCC(=O)NCC3CCCO3)CC2)n1 (centres undefined) do in these assays?
IEC-6 tox: inactive; KLF5 inh: inactive

What do the screens show for `COC1=C(Nc2ccc(OC)cc2)C(=O)c2ccccc2C1=O`?
BaF3 tox: inactive; bCat nuc transl: inactive; IEC-6 tox: inactive; Ba/F3 V617F tox: inactive; MT stabilizer: inactive; KLF5 inh: inactive

Results for COc1ccccc1C1CC(=O)Nc2cc(C)c(C)cc21 (centres undefined) ?
IEC-6 tox: 36; KLF5 inh: inactive; IEC-6 tox confirm: inactive

Results for COc1ccc(OC)c(Nc2nc(C)nc3c2oc2ccccc23)c1 ?
IEC-6 tox: 26; KLF5 inh: inactive; IEC-6 tox confirm: 23

What do the screens show for `C=CCn1c(SCC(=O)Nc2cc(C)on2)nc2c([nH]c3ccccc32)c1=O`?
IEC-6 tox: inactive; KLF5 inh: inactive

What do the screens show for `CC1=C(n2nnc([N+](=O)[O-])n2)C(c2cccnc2)C(C#N)=C(N)O1` (centres undefined)?
BaF3 tox: inactive; bCat nuc transl: inactive; IEC-6 tox: inactive; Ba/F3 V617F tox: inactive; MT stabilizer: inactive; KLF5 inh: inactive

What do the screens show for `O=C(C[N+]1(CC#Cc2ccccc2)CCOCC1)c1ccc(Cl)cc1`?
BaF3 tox: inactive; bCat nuc transl: inactive; IEC-6 tox: inactive; Ba/F3 V617F tox: inactive; MT stabilizer: inactive; KLF5 inh: inactive

Results for CCN1/C(=C/c2ccc3cccc(C)c3[n+]2CC)Sc2ccccc21 ?
BaF3 tox: 89; IEC-6 tox: 32; Ba/F3 V617F tox: 98; MT stabilizer: inactive; KLF5 inh: inactive; IEC-6 tox confirm: 36

Results for COc1ccc(Cl)cc1NC(=O)C(OC)c1ccccc1 (centres undefined) ?
BaF3 tox: inactive; bCat nuc transl: inactive; IEC-6 tox: inactive; Ba/F3 V617F tox: inactive; MT stabilizer: inactive; KLF5 inh: inactive

What do the screens show for `Nc1nc(Cl)nc2c1ncn2[C@@H]1O[C@H](CO)[C@@H](O)[C@H]1O`?
BaF3 tox: inactive; IEC-6 tox: 44.3; Ba/F3 V617F tox: inactive; MT stabilizer: inactive; KLF5 inh: inactive; IEC-6 tox confirm: inactive

How did O=C(OCn1ncc(Cl)c(Cl)c1=O)c1cccc(C(F)(F)F)c1 do in these assays?
BaF3 tox: inactive; bCat nuc transl: inactive; IEC-6 tox: inactive; Ba/F3 V617F tox: inactive; MT stabilizer: inactive; KLF5 inh: inactive

Results for C/C(=N/NC(=O)CN(c1ccccc1)S(=O)(=O)c1ccccc1)c1ccccc1O ?
IEC-6 tox: 46; KLF5 inh: inactive; IEC-6 tox confirm: 38

How did C=CCn1c(O)c(N=NC(=S)Nc2ccccc2F)c2cc(S(=O)(=O)N3CCOCC3)ccc21 do in these assays?
BaF3 tox: inactive; bCat nuc transl: inactive; IEC-6 tox: 30.4; Ba/F3 V617F tox: inactive; MT stabilizer: inactive; KLF5 inh: inactive; IEC-6 tox confirm: inactive

How did COc1cc(Nc2c3c(nc4ccccc24)CCC3)cc(OC)c1OC do in these assays?
IEC-6 tox: 85; KLF5 inh: inactive; IEC-6 tox confirm: 58

How did COc1ccc(-c2ccc(CCC(=O)O)n2-c2ccccc2OC)cc1 do in these assays?
IEC-6 tox: 41; KLF5 inh: inactive; IEC-6 tox confirm: inactive

Results for Cc1c(Cc2ccccc2)c(=O)oc2cc(O)ccc12 ?
BaF3 tox: inactive; bCat nuc transl: inactive; IEC-6 tox: inactive; Ba/F3 V617F tox: inactive; KLF5 inh: inactive

Results for O=C(O)c1ccccc1C(=O)NCC(O)COCC1CC=CCC1 (centres undefined) ?
BaF3 tox: inactive; bCat nuc transl: inactive; IEC-6 tox: inactive; Ba/F3 V617F tox: inactive; MT stabilizer: inactive; KLF5 inh: inactive

Results for CCOc1ccc2[nH]c(C(=O)N/N=C/c3ccccc3OC)cc2c1 ?
IEC-6 tox: 47.7; KLF5 inh: inactive; IEC-6 tox confirm: inactive

How did Cc1cnc(NC(=O)C2CC(=O)N(c3cccc(Cl)c3)C2)s1 (centres undefined) do in these assays?
IEC-6 tox: 72.7; KLF5 inh: inactive; IEC-6 tox confirm: 33.0
